Assay [1] deals with Echinococcus multilocularis. The assay is described as follows: Antiparasitic activity against Echinococcus multilocularis protoscolex at 5 uM after 5 days by trypan blue staining. It is filed as functional, organism-based. In a few lines: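 Protoscoleces of the Nemuro strain, freed of host material, kept in long-term maintenance medium in six-well plates at about 500 protoscoleces/ml, with half the medium replaced twice weekly. Compound added to the medium at 5 or 50 μM; the vehicle control was 0.5% (vol/vol) DMSO. Run in triplicate. Viability was scored microscopically on >170 protoscoleces per well by motility and trypan blue exclusion.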

Assay [2] can be described thus: Inhibition of NADH fumarate reductase in Echinococcus multilocularis protoscolece. In a few lines:
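Enriched mitochondrial fraction from Nemuro-strain protoscoleces, 80 μg protein/ml, in 30 mM potassium phosphate pH 7.4 with 1 mM MgCl2 at 25°C. Made anaerobic over 3 min with glucose oxidase, catalase and 10 mM β-D-glucose. NADH (100 μM) oxidation followed at 340 nm after starting with 5 mM fumarate. IC50 determined.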

The test system of assay [3] is Echinococcus multilocularis. The assay can be described thus: Antiparasitic activity against Echinococcus multilocularis protoscolex assessed as reduction of parasite viability at 50 uM by trypan blue staining. The format is functional, organism-based.
For assay [4], the system named is Echinococcus multilocularis. The assay can be described thus: Antiparasitic activity against Echinococcus multilocularis protoscolex assessed dead parasite at 50 uM after 5 days by trypan blue staining. The format is functional, organism-based.
Assay [5] is described as follows: Inhibition of bovine heart mitochondrial NADH oxidase.

Calls of active or inactive are those of the source. No cut-off for these calls is given here.

From ChEMBL document CHEMBL1151456, “Anaerobic NADH-fumarate reductase system is predominant in the respiratory chain of Echinococcus multilocularis, providing a novel target for the chemotherapy of alveolar echinococcosis” (Antimicrob Agents Chemother, 2008) come the findings set out here.

Consider `CC(=O)Oc1ccccc1C(=O)Nc1ncc([N+](=O)[O-])s1`, for which the outcome in assay [1] was inactive. For `COc1cccc2c(NCCc3ccc(C(C)(C)C)cc3)ncnc12`, 0.048 µM corresponded to half-maximal inhibition in assay [2] (IC50).

For `CC(C)Oc1cccc2c(NCCc3ccc(C(C)(C)C)cc3)ncnc12`, the IC50 in assay [2] was 0.91 µM.

In assay [2], `CC(C)(C)c1ccc(CCNc2ncnc3cc(N)ccc23)cc1` had an IC50 of 0.062 µM. The same measure, in the same setting: the figure for `CC(C)(C)c1ccc(CCNc2ncnc3ccc(N)cc23)cc1` is 0.0021 µM. With `C=C(C)[C@H]1Cc2c(ccc3c2O[C@@H]2COc4cc(OC)c(OC)cc4[C@@H]2C3=O)O1`, the result in assay [1] was Active. Turning to `CC(C)(C)c1ccc(CCNc2ncnc3c(O)cccc23)cc1`, the outcome in assay [3] and in assay [4] was Active. Moreover, the figures for the IC50 in assay [2] and in assay [5] were 0.071 µM and 0.23 µM, respectively. Besides, the result in assay [1] was inactive. The compound `C=CC(=O)Nc1ccc2ncnc(NCCc3ccc(C(C)(C)C)cc3)c2c1` gave an IC50 in assay [2] of 0.016 µM. Still for that read-out and setting: the same measure for `CCOc1cccc2c(NCCc3ccc(C(C)(C)C)cc3)ncnc12`: 4.1 µM; for `c1ccc2ncncc2c1` [QUINAZOLINE]: 0.0023 µM.
